In ChEMBL document CHEMBL1641497, “A potent and selective indole N-type calcium channel (Ca(v)2.2) blocker for the treatment of pain” (Bioorg Med Chem Lett, 2011):
pEC50, pIC50: −log10 of the molar value.

Columns and labels:
[1] = target: T1, Voltage-dependent N-type calcium channel subunit alpha-1B (Homo sapiens, UniProt Q00975); assay: Blockade of Cav2.2 channel by fluorescent calcium-influx assay
Method in brief: (§1)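 […] Cav2.2 channel block measured in vitro with a fluorescent calcium-influx (FLIPR) assay. Results are reported as % inhibition at 10 μM, with an IC50 (μM) for selected compounds.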
Target sequence in this assay (Q00975 whole entry): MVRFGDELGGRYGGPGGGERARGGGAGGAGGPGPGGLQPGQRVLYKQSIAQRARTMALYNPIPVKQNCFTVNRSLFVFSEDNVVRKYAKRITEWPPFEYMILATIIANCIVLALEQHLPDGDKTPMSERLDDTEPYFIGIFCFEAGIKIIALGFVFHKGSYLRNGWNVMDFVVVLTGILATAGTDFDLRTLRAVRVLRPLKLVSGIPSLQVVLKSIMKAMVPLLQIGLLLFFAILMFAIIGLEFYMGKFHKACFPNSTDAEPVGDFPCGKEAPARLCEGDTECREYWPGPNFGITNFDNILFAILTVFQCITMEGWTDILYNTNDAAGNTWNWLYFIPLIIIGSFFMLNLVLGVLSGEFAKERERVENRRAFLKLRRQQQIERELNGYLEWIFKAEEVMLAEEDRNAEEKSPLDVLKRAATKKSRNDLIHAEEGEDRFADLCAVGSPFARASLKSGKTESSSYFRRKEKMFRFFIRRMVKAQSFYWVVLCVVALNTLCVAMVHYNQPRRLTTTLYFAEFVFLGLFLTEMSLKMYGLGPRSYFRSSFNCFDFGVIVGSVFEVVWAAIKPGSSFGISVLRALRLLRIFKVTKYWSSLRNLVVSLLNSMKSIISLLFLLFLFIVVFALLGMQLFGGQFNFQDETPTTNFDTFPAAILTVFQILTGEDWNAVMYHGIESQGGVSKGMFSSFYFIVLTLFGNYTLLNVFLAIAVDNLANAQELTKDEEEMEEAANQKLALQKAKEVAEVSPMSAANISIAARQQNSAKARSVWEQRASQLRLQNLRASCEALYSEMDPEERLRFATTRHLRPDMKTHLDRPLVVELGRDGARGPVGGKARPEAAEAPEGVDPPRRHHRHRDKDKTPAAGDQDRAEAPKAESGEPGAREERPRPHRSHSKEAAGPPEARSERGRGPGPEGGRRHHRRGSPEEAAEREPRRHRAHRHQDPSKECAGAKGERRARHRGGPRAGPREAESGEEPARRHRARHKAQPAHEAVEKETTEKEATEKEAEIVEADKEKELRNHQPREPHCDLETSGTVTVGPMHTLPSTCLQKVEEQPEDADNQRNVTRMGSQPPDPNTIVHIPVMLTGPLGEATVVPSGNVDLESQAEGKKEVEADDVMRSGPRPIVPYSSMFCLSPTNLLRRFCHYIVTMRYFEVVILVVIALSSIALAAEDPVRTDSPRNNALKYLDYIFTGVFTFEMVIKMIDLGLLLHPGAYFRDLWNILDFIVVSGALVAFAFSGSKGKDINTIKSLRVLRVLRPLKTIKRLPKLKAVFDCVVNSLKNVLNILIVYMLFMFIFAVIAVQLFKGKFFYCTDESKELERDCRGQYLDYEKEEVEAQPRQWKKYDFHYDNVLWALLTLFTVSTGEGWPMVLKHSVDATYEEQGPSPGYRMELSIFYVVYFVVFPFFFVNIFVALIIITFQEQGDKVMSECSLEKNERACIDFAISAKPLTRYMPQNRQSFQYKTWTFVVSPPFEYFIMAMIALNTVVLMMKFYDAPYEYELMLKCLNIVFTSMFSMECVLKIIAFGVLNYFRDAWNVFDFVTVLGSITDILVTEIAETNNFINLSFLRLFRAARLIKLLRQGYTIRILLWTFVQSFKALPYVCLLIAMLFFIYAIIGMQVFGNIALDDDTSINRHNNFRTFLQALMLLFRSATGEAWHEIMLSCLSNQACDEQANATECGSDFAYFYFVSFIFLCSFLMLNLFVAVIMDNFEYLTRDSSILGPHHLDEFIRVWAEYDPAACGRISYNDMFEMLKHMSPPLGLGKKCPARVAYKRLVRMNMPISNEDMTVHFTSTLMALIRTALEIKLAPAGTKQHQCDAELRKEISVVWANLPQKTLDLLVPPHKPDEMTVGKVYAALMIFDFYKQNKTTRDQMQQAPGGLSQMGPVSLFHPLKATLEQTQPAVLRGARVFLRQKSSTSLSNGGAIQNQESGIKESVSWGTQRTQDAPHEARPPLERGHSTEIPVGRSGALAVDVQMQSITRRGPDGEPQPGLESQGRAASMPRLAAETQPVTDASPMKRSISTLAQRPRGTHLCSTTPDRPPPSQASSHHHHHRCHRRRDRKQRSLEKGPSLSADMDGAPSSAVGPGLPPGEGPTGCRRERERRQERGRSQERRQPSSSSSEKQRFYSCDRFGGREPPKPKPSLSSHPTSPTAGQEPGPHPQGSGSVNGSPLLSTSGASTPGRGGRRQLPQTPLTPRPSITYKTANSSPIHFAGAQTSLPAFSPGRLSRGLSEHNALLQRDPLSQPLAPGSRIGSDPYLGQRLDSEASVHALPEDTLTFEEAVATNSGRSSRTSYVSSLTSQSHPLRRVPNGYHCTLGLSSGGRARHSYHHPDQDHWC

[2] = target: T1, Voltage-dependent N-type calcium channel subunit alpha-1B; assay: Blockade of Cav2.2 channel at 10 uM by fluorescent calcium-influx assay; method in brief: as §1
Target sequence in this assay (Q00975 whole entry, looked up): as the sequence (Q00975 whole entry) above

[3] = target: Cav1.2 (voltage-dependent L-type calcium channel subunit alpha-1C) (Homo sapiens, UniProt Q13936); assay: Blockade of Cav1.2 channel at 10 uM by fluorescent calcium-influx assay
Method in brief: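 Cav1.2 (L-type) channel block measured with a fluorescent calcium-influx FLIPR assay. Results are reported as % inhibition at 10 μM test concentration.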

[4] = tested on: hERG (Homo sapiens); assay: Blockade of hERG channel at 10 uM by displacement of MK-0499 binding
[5] = target: T2, Nuclear receptor subfamily 1 group I member 2 (Homo sapiens, UniProt O75469); assay: Activity at PXR by induction assay
T2 sequence (O75469 whole entry): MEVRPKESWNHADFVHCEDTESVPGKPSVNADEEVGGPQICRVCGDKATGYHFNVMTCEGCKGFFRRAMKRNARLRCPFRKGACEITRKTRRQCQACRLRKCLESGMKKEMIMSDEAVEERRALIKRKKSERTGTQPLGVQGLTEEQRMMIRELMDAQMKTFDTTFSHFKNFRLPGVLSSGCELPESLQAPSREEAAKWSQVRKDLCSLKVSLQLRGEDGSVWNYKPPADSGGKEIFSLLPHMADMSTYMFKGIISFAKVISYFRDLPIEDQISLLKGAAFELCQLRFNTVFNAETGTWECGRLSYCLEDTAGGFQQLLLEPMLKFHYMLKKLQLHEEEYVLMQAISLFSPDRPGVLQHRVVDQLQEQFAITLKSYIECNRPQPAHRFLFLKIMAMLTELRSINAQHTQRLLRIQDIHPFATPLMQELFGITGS

[6] = Metabolic stability in human liver microsomes assessed as compound remaining after 60 mins; type: ADME, Microsome; conditions: read-out: Stability
Method in brief: (§2)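 Compounds incubated with human or rat liver microsomes for 60 min. Read-out is the percent of parent compound remaining.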

[7] = Half life in rat at 1 mg/kg, iv and 3 mg/kg, po; type: ADME, organism-based; conditions: in vivo
Method in brief: (§3)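 Rat PK with 1.0 mg/kg IV and 3.0 mg/kg PO doses, based on plasma analysis. Parameters: Cmax, dose-normalized AUC (μM h kg/mg), plasma clearance (mL/min/kg), Vdss (L/kg), T1/2 (h) and oral bioavailability (%).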

[8] = Oral bioavailability in rat at 3 mg/kg; type: ADME, organism-based; conditions: in vivo; method in brief: as §3
[9] = Plasma clearance in rat at 1 mg/kg, iv and 3 mg/kg, po; type: ADME, organism-based; method in brief: as §3
[10] = tested on: Rattus norvegicus; assay: Dose normalized AUC in rat at 1 mg/kg, iv and 3 mg/kg, po; type: ADME, organism-based; conditions: in vivo; method in brief: as §3
[11] = Metabolic stability in rat liver microsomes assessed as compound remaining after 60 mins; type: ADME, Microsome; conditions: read-out: Stability; method in brief: as §2
[12] = target: Nav1.5 (sodium channel protein type 5 subunit alpha) (Homo sapiens, UniProt Q14524); assay: Blockade of Nav1.5 channel at 10 uM by fluorescent […] assay

Cav1.2 (voltage-dependent L-type calcium channel subunit alpha-1C), sequence (Q13936 whole entry): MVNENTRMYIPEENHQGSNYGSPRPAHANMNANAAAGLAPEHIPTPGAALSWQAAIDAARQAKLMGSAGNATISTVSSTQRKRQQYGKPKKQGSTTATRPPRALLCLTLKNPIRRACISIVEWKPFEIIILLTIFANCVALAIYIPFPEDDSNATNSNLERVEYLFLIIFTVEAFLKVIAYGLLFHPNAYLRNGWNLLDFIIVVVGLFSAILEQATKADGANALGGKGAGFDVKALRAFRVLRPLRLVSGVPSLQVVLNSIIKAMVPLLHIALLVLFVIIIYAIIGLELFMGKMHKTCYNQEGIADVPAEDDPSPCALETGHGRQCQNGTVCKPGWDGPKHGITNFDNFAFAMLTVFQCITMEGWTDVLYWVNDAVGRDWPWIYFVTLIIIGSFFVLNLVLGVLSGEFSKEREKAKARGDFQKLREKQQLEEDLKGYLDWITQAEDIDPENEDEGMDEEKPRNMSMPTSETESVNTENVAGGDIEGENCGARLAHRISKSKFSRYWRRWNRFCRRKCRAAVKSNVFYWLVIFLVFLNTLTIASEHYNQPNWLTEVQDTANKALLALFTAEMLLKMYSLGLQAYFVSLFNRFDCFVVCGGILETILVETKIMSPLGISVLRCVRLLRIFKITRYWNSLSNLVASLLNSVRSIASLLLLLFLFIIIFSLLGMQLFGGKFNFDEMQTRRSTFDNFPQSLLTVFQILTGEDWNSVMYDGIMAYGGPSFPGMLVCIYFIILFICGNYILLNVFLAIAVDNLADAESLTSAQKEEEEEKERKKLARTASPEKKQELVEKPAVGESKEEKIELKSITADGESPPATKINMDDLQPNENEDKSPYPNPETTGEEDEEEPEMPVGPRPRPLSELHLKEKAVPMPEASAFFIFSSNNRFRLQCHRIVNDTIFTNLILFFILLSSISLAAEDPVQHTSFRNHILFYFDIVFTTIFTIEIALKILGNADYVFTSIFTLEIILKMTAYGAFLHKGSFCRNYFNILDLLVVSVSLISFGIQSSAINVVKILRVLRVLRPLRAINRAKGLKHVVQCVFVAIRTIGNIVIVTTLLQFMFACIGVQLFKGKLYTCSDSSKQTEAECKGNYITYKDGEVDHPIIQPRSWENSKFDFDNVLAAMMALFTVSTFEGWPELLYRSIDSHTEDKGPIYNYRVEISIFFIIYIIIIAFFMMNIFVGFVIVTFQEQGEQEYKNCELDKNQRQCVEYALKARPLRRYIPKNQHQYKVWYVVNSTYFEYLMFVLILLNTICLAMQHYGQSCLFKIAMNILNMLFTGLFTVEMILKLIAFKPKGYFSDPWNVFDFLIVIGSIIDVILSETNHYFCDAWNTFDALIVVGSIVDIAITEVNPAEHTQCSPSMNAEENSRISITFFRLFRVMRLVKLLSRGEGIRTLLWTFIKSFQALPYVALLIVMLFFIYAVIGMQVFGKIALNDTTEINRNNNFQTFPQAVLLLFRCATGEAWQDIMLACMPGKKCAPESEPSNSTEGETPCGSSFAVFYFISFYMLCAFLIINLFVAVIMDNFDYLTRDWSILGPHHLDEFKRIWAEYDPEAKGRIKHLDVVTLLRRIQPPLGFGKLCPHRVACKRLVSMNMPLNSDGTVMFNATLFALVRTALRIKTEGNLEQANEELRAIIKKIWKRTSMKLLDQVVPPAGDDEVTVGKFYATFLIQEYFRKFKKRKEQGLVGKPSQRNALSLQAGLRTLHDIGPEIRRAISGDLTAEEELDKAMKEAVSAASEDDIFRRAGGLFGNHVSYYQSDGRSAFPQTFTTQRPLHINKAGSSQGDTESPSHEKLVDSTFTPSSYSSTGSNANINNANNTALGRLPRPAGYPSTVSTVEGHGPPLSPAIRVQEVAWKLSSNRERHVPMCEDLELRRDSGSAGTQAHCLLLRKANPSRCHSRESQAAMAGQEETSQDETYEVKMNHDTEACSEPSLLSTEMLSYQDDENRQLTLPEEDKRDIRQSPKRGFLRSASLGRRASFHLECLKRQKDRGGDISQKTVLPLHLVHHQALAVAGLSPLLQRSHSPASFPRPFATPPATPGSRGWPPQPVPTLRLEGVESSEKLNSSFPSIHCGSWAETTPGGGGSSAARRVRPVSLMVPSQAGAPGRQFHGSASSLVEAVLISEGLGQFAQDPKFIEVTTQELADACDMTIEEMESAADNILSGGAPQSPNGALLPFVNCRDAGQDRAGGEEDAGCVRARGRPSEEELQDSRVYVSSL

pIC50 [1] | inhibition [2] [%] | pEC50 [5] | Structure (SMILES) | inhibition at 10 µM [3] [%] | further results
6.18 | 91 | – | Cc1cc(C)cc(-c2cc3cc(C(C)(C)C(=O)NC(C)(C)C)ccc3n2CC(=O)OC(C)(C)C)c1 | 48 | inhibition at 10 µM [4]: 60%
– | – | < 4.52 | CC(C)(C)NC(=O)Cn1c(-c2cc(F)cc(C(F)(F)F)c2)cc2cc(C(C)(C)C(=O)NC(C)(C)C)ccc21 | 88 | –
6.17 | 97 | – | Cc1cc(C)cc(-c2cc3cc(C(=O)NC(C)(C)C)ccc3n2CC(C)O)c1 (stereo not given) | 90 | inhibition at 10 µM [4]: 64%
– | – | 6.22 | CC(C)(C)NC(=O)C(c1ccccn1)n1ccc2cc(C(C)(C)C(=O)NC(C)(C)C)ccc21 (stereo not given) | 64 | –
– | 36 | – | Cc1cc(C)cc(-c2cc3cc(C(C)(C)C(=O)NC(C)(C)C)ccc3n2Cc2ccc(Cl)cc2)c1 | – | –
– | 36 | – | Cc1cc(C)cc(-c2cc3cc(OC(F)(F)F)ccc3n2CC(C)O)c1 (stereo not given) | 43 | –
5.93 | 91 | – | Cc1cc(C)cc(-c2cc3cc(C(C)(C)C(=O)NCC(F)(F)F)ccc3n2CC(C)O)c1 (stereo not given) | – | –
6.27 | 99 | – | Cc1cc(C)cc(-c2cc3cc(C(C)(C)C(=O)NC(C)(C)C)ccc3n2Cc2c(C)noc2C)c1 | – | inhibition at 10 µM [4]: 65%
– | – | < 4.52 | CC(C)(C)NC(=O)Cn1c(-c2ccccc2OC(F)(F)F)cc2cc(C(C)(C)C(=O)NC(C)(C)C)ccc21 | 79 | remaining at 1 h [6]: 0.04%; half-life [7]: 2.68 h; bioavailability [8]: 38%; clearance [9]: 21 mL/min/kg; AUC [10]: 0.57 µM·kg·h/mg; remaining at 1 h [11]: 2.5%
– | – | 6.03 | CC(C)(C)NC(=O)Cn1c(-c2ccc(F)cc2F)cc2cc(C(C)(C)C(=O)NC(C)(C)C)ccc21 | 93 | –
6.28 | 99 | – | COCCn1c(-c2cc(C)cc(C)c2)cc2cc(C(C)(C)C(=O)NC(C)(C)C)ccc21 | 70 | –
– | – | 5.74 | CC(C)(C)NC(=O)Cn1c(-c2ccccc2)cc2cc(C(C)(C)C(=O)NC(C)(C)C)ccc21 | 79 | –
– | 44 | – | Cc1cc(C)cc(-c2cc3cc(C(C)(C)CO)ccc3n2CC(C)O)c1 (stereo not given) | 32 | –
6.72 | 98 | < 4.52 | Cc1cc(C)cc(-c2cc3cc(C(C)(C)C(=O)NC(C)(C)C)ccc3n2CC(=O)NC(C)(C)C)c1 | 78 | inhibition at 10 µM [4]: 33%
– | – | < 4.52 | CC(C)(C)NC(=O)Cn1c(-c2cccc(OC(F)(F)F)c2)cc2cc(C(C)(C)C(=O)NC(C)(C)C)ccc21 | 93 | remaining at 1 h [6]: 0.82%; half-life [7]: 2.27 h; bioavailability [8]: 26%; clearance [9]: 11 mL/min/kg; AUC [10]: 0.83 µM·kg·h/mg; remaining at 1 h [11]: 22%
– | 59 | – | Cc1cc(C)cc(-c2cc3cc(C(C)(C)C(=O)NC(C)(C)C)ccc3n2C(=O)OC(C)(C)C)c1 | – | –
– | – | 6.13 | COc1ccccc1-c1cc2cc(C(C)(C)C(=O)NC(C)(C)C)ccc2n1CC(=O)NC(C)(C)C | 60 | –
– | – | 6.24 | CC(C)(C)NC(=O)Cn1c(C(C)(C)C)cc2cc(C(C)(C)C(=O)NC(C)(C)C)ccc21 | 47 | –
– | – | 5.18 | CC(C)(C)NC(=O)Cn1c(C(=O)NC(C)(C)C)cc2cc(C(C)(C)C(=O)NC(C)(C)C)ccc21 | 24 | –
6.06 | – | – | CCCN[C@@H](C)c1c(-c2cc(C)cc(C)c2)[nH]c2ccc(C(C)(C)C(=O)N3C4CCC3CC4)cc12 | 62 | inhibition at 10 µM [12]: 44%
– | – | 4.97 | CC(C)(C)NC(=O)Cn1c(-c2cc(C(F)(F)F)cc(C(F)(F)F)c2)cc2cc(C(C)(C)C(=O)NC(C)(C)C)ccc21 | 61 | –
6.22 | – | – | CCOC(=O)C(C)(C)c1ccc2c(c1)c([C@H](C)CO)c(-c1cc(C)cc(C)c1)n2C(=O)OC(C)(C)C | 40 | inhibition at 10 µM [12]: 25%
6.06 | 89 | – | Cc1cc(C)cc(-c2cc3cc(C(C)(C)C(=O)N(C)C)ccc3n2CC(C)O)c1 (stereo not given) | 52 | –
5.94 | 89 | – | Cc1cc(C)cc(-c2cc3cc(C(C)(C)C(=O)NC4CC4)ccc3n2CC(C)O)c1 (stereo not given) | – | –
– | 70 | – | COC(=O)C(C)(C)c1ccc2c(c1)cc(-c1cc(C)cc(C)c1)n2CC(C)O (stereo not given) | 64 | –
– | 78 | – | Cc1cc(C)cc(-c2cc3cc(C(C)(C)C(=O)NC(C)(C)C)ccc3[nH]2)c1 | – | –
– | – | < 4.52 | CC(C)(C)NC(=O)Cn1c(-c2ccc(F)cc2)cc2cc(C(C)(C)C(=O)NC(C)(C)C)ccc21 | 82 | –
